Bioassay records (PubChem)
This excerpt belongs to a sample that is enriched for hits.
UPR CHOP act: activators of apoptotic CHOP UPR arm, primary screen, cell-based, CHO-CHOP luciferase reporter, luminescence, uHTS; UPR activation; percent of tunicamycin response over DMSO baseline; activation, % at 10 µM; 330,000 compounds, 0.34% hits; AID 449763, 2010;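 active = at 10 µM dose, activation of 40% or more, normalized to positive control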;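 note: 100% = tunicamycin at 10 µg/mL and 0% = DMSO alone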
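Material: CHO-CHOP cells, stable luciferase reporter of PERK-eIF2a-CHOP signalling; quantity: 500 reporter cells seeded per well; buffer or medium: F12 medium containing 10% fetal bovine serum; compound: one dose, 10 µM in 0.5% DMSO; incubation: 6 h compound treatment, 37 °C; measured by: Steady-Glo luciferase luminescence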
CHOP inhibitor: inhibitors of CHOP promoter induction, primary screen, cell-based, unfolded protein response, luciferase reporter; CHO-K1 CHOP-promoter luciferase, tunicamycin-induced, 15-18 h; inhibition, % at 10 µM; 220,000 compounds, 3.8% hits;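 active = compounds that reduced the stress-induced luciferase reporter signal by more than about 70% of percent inhibition, limit read from the data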;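 note: 0% = tunicamycin plus vehicle and 100% = wells without tunicamycin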
hiPSC survival: enhancers of single-cell hiPSC survival, primary screen, ATPlite luminescence. 100% = ROCK inhibitor wells, 0% = DMSO. survival enhancement, % at 20 µM. 360,000 compounds, 0.044% hits; in the data active = survival enhancement above about 18%;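 note: cells exposed to compounds for 16 hours before the ATP read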
H9c2 protect: cardioprotection against H2O2-induced cell death, primary screen, uHTS, H9c2 cells, ATPLite luminescence. H9c2 cardiomyocytes, H2O2 injury protection, 2 h. protection from H2O2 cell death, % at 20 µM. 360,000 compounds, 0.63% hits. AID 588492, 2011;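 active = compounds giving at least 50% protection of heart cells from peroxide-induced death in the single-dose screen, raw or plate-pattern-corrected value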;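 note: 0% = DMSO wells with peroxide and 100% = DMSO wells without peroxide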
XBP1 UPR activ: activators of adaptive XBP1 UPR arm, primary screen, cell-based, CHO-XBP1 luciferase reporter, luminescence, uHTS; AID 463104, 2010; IRE1-XBP1 UPR activation; percent of tunicamycin response, DMSO as zero; 330,000 compounds, 0.33% hits; activation, % at 20 µM;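 active = versus positive control, 20 µM dose yields 30% or more activation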;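 note: 100% = tunicamycin at 10 µg/mL and 0% = DMSO only wells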
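Material: CHO-XBP1 cells stably carrying IRE1-XBP1-driven luciferase reporter | Medium: F12 with 10% serum | Compound dosing: 20 µM single concentration, DMSO 1% | Incubation: Overnight seeding at 37 °C, 6 h compound treatment at 37 °C | Detection: Steady-Glo luminescence read | Read-out basis: % activation of reporter signal versus tunicamycin and DMSO controls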
* marks the source's active call; other numbers are inactive results.

For COCCCN(Cc1ccco1)C(=O)Cn1ncc2c([nH]c3ccccc32)c1=O the results were UPR CHOP act 0, hiPSC survival 0, H9c2 protect 60* and XBP1 UPR activ -3.
For CCOc1ccc(/C=N/Nc2ccccn2)cc1OC the results were UPR CHOP act 6, CHOP inhibitor -2, hiPSC survival -1, H9c2 protect -9 and XBP1 UPR activ 3.
CN(C)S(=O)(=O)c1ccc2[nH]cc(/C=C/c3nc4ccccc4c(=O)n3-c3ccccc3)c2c1 was read as UPR CHOP act 5, CHOP inhibitor 29, hiPSC survival 2, H9c2 protect 66* and XBP1 UPR activ 7.
`COc1ccccc1Nc1nc(N)nc(CSC(=S)N2CCCCC2)n1` gave UPR CHOP act 4, CHOP inhibitor -2, hiPSC survival 0, H9c2 protect 0 and XBP1 UPR activ 2.
Screening CS(=O)(=O)c1ccc(C(=O)OCc2nnc(-c3ccccc3)o2)cc1[N+](=O)[O-] returned CHOP inhibitor 88*, hiPSC survival 0 and H9c2 protect -33.
For COc1ccc(C(O)c2ncc(-c3ccccc3)[nH]2)cc1F (stereo not given) the results were hiPSC survival 3 and H9c2 protect 2.
For COc1ccc(CCNC(=O)c2ccc(Br)cc2)cc1 the results were hiPSC survival 0 and H9c2 protect -3.
`CC(C)(C)c1ccc(C(=O)N2CCCCCC2=O)cc1` gave UPR CHOP act -7, CHOP inhibitor 89*, hiPSC survival 0, H9c2 protect -8 and XBP1 UPR activ -4.
COc1ccc(-c2n[nH]c(C)c2-c2cscn2)c(O)c1 was read as UPR CHOP act 0, CHOP inhibitor 4, hiPSC survival -1, H9c2 protect -7 and XBP1 UPR activ -2.
`COc1ccc(/C=N/NC(=O)C(=O)/C=C2\NC3(CCCC3)Cc3ccccc32)cc1` gave UPR CHOP act 5, CHOP inhibitor 10, hiPSC survival 0, H9c2 protect 0 and XBP1 UPR activ 3.
`CCC1NC(=O)c2cccnc2-n2c1nc1ccc(F)cc1c2=O` (stereo not given) gave hiPSC survival 2 and H9c2 protect 13.
Screening COc1ccccc1-c1csc(C(NC(C)=O)c2ccccc2)n1 (stereo not given) returned hiPSC survival 0 and H9c2 protect 1.
COc1ccc(C(=O)NCC(=O)OCc2c(Cl)cccc2Cl)cc1OC was read as UPR CHOP act 2, hiPSC survival 0, H9c2 protect 3 and XBP1 UPR activ 0.
`O=c1c(O)c(-c2ccc3c(c2)OCO3)oc2ccccc12` gave UPR CHOP act 5, CHOP inhibitor 74*, hiPSC survival -1, H9c2 protect 26 and XBP1 UPR activ 9.
COCCCNC(=O)c1cn(CC(C)C)c(=O)c2c1c1ccccc1n2C was read as UPR CHOP act -1, CHOP inhibitor 15, hiPSC survival 1, H9c2 protect 6 and XBP1 UPR activ 2.
`C=CCN1CCc2c(cc(O)c(O)c2Br)[C@@H](c2ccccc2)C1` gave UPR CHOP act 0, CHOP inhibitor -2, hiPSC survival 2, H9c2 protect 60* and XBP1 UPR activ 9.
`Nc1cc2[nH]c(=O)c3ccccc3c2cc1Br` gave hiPSC survival -1 and H9c2 protect 62*.
CCSC(=O)NC12CC3CC(CC(C3)C1)C2 was read as UPR CHOP act 0, CHOP inhibitor 52, hiPSC survival -2, H9c2 protect 13 and XBP1 UPR activ -4.
Cc1cc(NC(=O)CSc2nc3ccccc3c(=O)n2Cc2ccc(F)cc2)no1 was read as UPR CHOP act -1, CHOP inhibitor 78*, hiPSC survival -4, H9c2 protect -5 and XBP1 UPR activ -1.
For CC(C)(C)c1csc(NC(=O)c2ccccc2O)n1 the results were UPR CHOP act 6, hiPSC survival -1, H9c2 protect -19 and XBP1 UPR activ -1.
